Source: ChEMBL document CHEMBL1148725, “2,2,2-Trichloro-N-({2-[2-(dimethylamino)ethyl]-1,3-dioxo-2,3-dihydro-1H-benzo[de]isoquinolin- 5-yl}carbamoyl)acetamide (UNBS3157), a novel nonhematotoxic naphthalimide derivative with potent antitumor activity” (J Med Chem, 2007)
Activity calls are given as the source filed them. The calls are words filed in the database; no cut-off is given here.

Key:
HCT-15 = assay: Antiproliferative activity against HCT15 cells after 72 hrs by MTT assay; assay type: functional, cell-based, Homo sapiens; details: Homo sapiens, HCT-15, 72 h
Summary of the method: (§1)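 Cells cultured with each compound for three days; growth then read by the MTT colorimetric assay and reported as IC50 (µM).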

L1210 [1] = assay: Antitumor activity in L1210 cells xenografted B6D2F1 mouse at 80 mg/kg, ip relative to control; assay type: functional; details: route intraperitoneal
Summary of the method: (§2)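 Mice grafted with L1210 leukaemia cells on day 0, then dosed i.p. four times weekly on days 1-4 and 8-11. Five mice per group. Outcome is %T/C, the median survival of treated over control. Kruskal-Wallis test followed by Dunn comparisons against control.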

LoVo = assay: Antiproliferative activity against LoVo cells after 72 hrs by MTT assay; assay type: functional, cell-based, Homo sapiens; details: Homo sapiens, LoVo, 72 h; summary of the method: as §1
L1210 [2] = assay: Antitumor activity in L1210 cells xenografted B6D2F1 mouse at 20 mg/kg, ip relative to control; assay type: functional; details: route intraperitoneal; summary of the method: as §2
L1210 [3] = assay: Antitumor activity in L1210 cells xenografted B6D2F1 mouse at 120 mg/kg, ip relative to control; assay type: functional; details: route intraperitoneal; summary of the method: as §2
[4] = Antiproliferative activity against Hs683 cells after 72 hrs by MTT assay; assay type: functional, cell-based, Homo sapiens, Hs 683; details: Homo sapiens, Hs 683, 72 h; summary of the method: as §1
[5] = Toxicity in ip dosed B6D2F1 mouse; assay type: organism-based; details: in vivo
Summary of the method: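 Acute MTD was set by a single i.p. dose to groups of three healthy female B6D2F1 mice, at 2.5, 5, 10, 20, 40, 80 and 160 mg/kg. The MTD is the dose just below the lowest dose that killed at least one mouse.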

L1210 [6] = assay: Antitumor activity in L1210 cells xenografted B6D2F1 mouse at 40 mg/kg, ip relative to control; assay type: functional; details: route intraperitoneal; summary of the method: as §2
L1210 [7] = assay: Antitumor activity in L1210 cells xenografted B6D2F1 mouse at 10 mg/kg, ip relative to control; assay type: functional; details: route intraperitoneal; summary of the method: as §2
Mus musculus [8] = assay: Hematotoxicity in ip dosed B6D2F1 mouse assessed as decrease in platelet count; assay type: organism-based; details: in vivo
Summary of the method: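 Healthy female B6D2F1 mice, 10 per group, dosed i.p. three times weekly for five weeks at two dose levels set relative to MTD. Vehicle DMSO/saline 5:95 v/v. Killed 3 days after the last dose; blood platelet, RBC and WBC counts taken with a Coulter counter.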

MCF7 [9] = assay: Antiproliferative activity against MCF7 cells after 72 hrs by MTT assay; assay type: functional, cell-based, Homo sapiens; summary of the method: as §1
Mus musculus [10] = assay: Toxicity in B6D2F1 mouse at 120 mg/kg, ip; assay type: organism-based; parameters: dose 120 mg/kg, route intraperitoneal; details: in vivo
Summary of the method: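 Healthy female B6D2F1 mice, 10 per group, dosed i.p. in DMSO/saline (5:95 v/v) three times weekly for five weeks at two levels set relative to MTD; sacrificed 3 days after final dose; platelet, RBC and WBC counted by Coulter counter.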

A549 [11] = assay: Antiproliferative activity against A549 cells after 72 hrs by MTT assay; assay type: functional, cell-based, Homo sapiens; details: Homo sapiens, A549, 72 h; summary of the method: as §1
[12] = Antiproliferative activity against U373MG cells after 72 hrs by MTT assay; assay type: functional, cell-based, Homo sapiens, U-373MG ATCC; details: Homo sapiens, U373 MG, 72 h; summary of the method: as §1
[13] = molecular target: DNA topoisomerase 2-alpha (Homo sapiens) (UniProt P11388); assay: Inhibition of human topoisomerase 2-mediated kinetoplast DNA […] at 50 uM
Summary of the method: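 Topoisomerase II strand-passage activity by kDNA decatenation; compounds at 50 µM; catenated networks stay in wells, decatenated kDNA enters ethidium bromide-stained agarose gel; no-enzyme and no-drug reactions as controls.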

MCF7 [14] = assay: Induction of apoptosis in human MCF7 cells assessed as p53 activation; assay type: functional, cell-based
Summary of the method: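 MCF-7 cells treated and p53 activation assessed by immunoblotting, with tubulin as loading control. Adriamycin (2.5 µM, 24 h) served as positive control.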

Homo sapiens = species: Homo sapiens; assay: Inhibition of human topoisomerase 2 at 50 uM by plasmid linearization assay
[15] = molecular target: T1, DNA topoisomerase 1 (Homo sapiens) (UniProt P11387); assay: Inhibition of human topoisomerase 1 by DNA unwinding test
T1 sequence (whole entry): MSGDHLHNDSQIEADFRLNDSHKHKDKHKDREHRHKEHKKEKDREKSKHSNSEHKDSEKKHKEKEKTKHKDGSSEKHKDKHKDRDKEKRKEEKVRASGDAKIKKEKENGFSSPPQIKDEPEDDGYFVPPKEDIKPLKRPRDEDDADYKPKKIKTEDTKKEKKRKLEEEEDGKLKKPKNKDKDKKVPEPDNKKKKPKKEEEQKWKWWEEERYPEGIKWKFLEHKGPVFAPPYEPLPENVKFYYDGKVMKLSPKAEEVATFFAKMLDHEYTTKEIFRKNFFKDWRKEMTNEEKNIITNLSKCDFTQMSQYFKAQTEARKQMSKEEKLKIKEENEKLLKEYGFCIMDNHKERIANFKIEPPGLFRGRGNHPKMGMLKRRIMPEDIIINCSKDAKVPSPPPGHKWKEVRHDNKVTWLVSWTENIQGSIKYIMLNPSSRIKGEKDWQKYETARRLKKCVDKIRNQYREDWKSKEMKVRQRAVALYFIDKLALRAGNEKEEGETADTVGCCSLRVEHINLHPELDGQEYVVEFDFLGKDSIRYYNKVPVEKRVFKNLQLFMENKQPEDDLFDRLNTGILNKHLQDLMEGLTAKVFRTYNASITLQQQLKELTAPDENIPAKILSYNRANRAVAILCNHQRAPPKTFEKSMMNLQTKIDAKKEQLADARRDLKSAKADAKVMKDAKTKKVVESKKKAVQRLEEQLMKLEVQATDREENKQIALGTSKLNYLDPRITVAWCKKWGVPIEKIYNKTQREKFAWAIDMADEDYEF
Summary of the method: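 DNA unwinding assay: relaxed pBR322 plasmid converted to supercoiled form in presence of topoisomerase I; compounds at final 4–32 µM (one up to 15–55 µM); ethidium bromide-stained agarose gels; UC50 taken as concentration shifting relaxed band to midpoint between supercoiled and relaxed states.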

MDA-MB-231 = assay: Antitumor activity against human MDA-MB-231 cells xenografted in immunocompromised mouse at 10 mg/kg, iv
A549 [16] = assay: Antitumor activity against human A549 cells xenografted in mouse at 10 mg/kg, iv; assay type: functional, organism-based; parameters: dose 10 mg/kg
Summary of the method: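 Human A549 NSCLC cells grafted orthotopically into the lungs of immunocompromised mice. Compound given i.v. at 10 mg/kg. Survival gain assessed by survival curve analysis.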

PC-3 = assay: Induction of senescence in human PC3 cells; assay type: functional, cell-based
Summary of the method: (§3)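 SA-β-galactosidase staining of PC-3 and DU-145 prostate cancer cells after 72 h at 10 µM; adriamycin 20 nM as positive control; expressed as percentage of positively stained cells.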

DU-145 = assay: Induction of senescence in human DU145 cells; assay type: functional, cell-based; summary of the method: as §3

DNA topoisomerase 2-alpha (Homo sapiens), sequence (P11388 whole entry): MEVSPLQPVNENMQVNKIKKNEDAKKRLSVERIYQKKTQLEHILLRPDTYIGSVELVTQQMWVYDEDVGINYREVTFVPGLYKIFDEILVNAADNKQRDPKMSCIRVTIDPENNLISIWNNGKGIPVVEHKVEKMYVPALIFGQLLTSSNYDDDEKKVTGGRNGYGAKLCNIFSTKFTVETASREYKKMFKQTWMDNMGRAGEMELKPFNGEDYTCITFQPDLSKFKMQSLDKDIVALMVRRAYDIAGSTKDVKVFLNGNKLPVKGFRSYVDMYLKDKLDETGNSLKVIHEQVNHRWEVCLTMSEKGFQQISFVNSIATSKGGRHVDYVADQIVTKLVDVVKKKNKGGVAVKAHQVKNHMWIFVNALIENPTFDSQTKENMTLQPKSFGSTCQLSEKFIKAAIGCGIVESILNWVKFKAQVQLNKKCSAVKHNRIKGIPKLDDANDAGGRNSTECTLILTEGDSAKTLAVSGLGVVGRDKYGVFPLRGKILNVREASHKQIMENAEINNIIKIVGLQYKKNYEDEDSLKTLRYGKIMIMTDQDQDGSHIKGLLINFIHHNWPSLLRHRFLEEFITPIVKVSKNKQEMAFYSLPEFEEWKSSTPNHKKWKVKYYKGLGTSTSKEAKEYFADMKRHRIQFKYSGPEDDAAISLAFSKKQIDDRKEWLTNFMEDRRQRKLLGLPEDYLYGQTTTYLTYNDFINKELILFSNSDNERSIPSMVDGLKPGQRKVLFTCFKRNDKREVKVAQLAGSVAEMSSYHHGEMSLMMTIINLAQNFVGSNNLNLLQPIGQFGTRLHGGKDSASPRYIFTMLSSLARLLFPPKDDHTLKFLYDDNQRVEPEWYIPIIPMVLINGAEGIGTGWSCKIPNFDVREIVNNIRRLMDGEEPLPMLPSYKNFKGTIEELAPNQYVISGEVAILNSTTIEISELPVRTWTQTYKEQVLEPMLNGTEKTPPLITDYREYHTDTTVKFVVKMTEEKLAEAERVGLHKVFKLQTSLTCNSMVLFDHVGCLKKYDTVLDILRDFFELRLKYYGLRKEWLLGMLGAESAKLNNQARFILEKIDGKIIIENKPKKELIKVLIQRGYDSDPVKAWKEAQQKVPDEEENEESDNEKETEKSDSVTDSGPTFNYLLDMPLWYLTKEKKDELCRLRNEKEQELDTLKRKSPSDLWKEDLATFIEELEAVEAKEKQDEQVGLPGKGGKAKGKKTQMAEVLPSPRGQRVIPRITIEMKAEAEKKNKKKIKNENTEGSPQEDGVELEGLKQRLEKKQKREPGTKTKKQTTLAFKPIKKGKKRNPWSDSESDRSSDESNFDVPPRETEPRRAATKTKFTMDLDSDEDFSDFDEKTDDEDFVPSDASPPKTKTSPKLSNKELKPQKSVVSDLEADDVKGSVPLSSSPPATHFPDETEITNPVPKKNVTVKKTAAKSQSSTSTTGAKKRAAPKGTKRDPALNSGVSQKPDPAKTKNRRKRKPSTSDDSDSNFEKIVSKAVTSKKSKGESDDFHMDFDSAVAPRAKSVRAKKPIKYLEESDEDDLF

| Structure (SMILES) | IC50 (HCT-15) [µM] | IC50 (LoVo) [µM] | Activity (L1210 [2]) [%] | IC50 [4] [µM] | MTD [5] [mg/kg] | Activity (L1210 [7]) [%] | IC50 (MCF7 [9]; Homo sapiens, MCF7, 72 h) [µM] | IC50 (A549 [11]) [µM] | IC50 [12] [µM] | other results |
| --- | --- | --- | --- | --- | --- | --- | --- | --- | --- | --- |
| CN(C)CCN1C(=O)c2cccc3cc(/N=C\c4ccc5c(c4)OCO5)cc(c23)C1=O | 9 | 8.3 | 150 | > 10 | 80 | 115 | > 10 | > 10 | > 10 | Activity (L1210 [1]): 288%; Activity (L1210 [3]): 41%; Activity (L1210 [6]): 165%; Activity (Mus musculus [8]): Toxic; Activity (Mus musculus [10]): Toxic |
| CN(C)CCN1C(=O)c2cccc3cc(NC(=O)NC(=O)CCl)cc(c23)C1=O | 4.5 | 2.9 | 147 | 3 | 20 | – | 4.9 | 4.1 | 3.3 | – |
| CN(C)CCN1C(=O)c2cccc3cc(NC(=O)NCCCl)cc(c23)C1=O | 5.6 | 1.8 | 156 | 4.6 | > 80 | – | 3.9 | 3 | 1 | – |
| CN(C)CCN1C(=O)c2cccc3cc(/N=C\c4cc5c(cc4[N+](=O)[O-])OCO5)cc(c23)C1=O | > 10 | > 10 | 195 | > 10 | > 160 | 215 | > 10 | > 10 | 5 | Activity (L1210 [1]): >300%; Activity (L1210 [3]): 40%; Activity (L1210 [6]): 278%; Activity (Mus musculus [8]): Toxic; Activity (Mus musculus [10]): Toxic |
| COc1ccc(CC(=O)Nc2cc3c4c(cccc4c2)C(=O)N(CCN(C)C)C3=O)cc1 | 2.8 | 1.3 | – | 4.2 | 10 | 107 | 2.2 | 3.2 | 2.7 | – |
| CCOC(=O)CC(=O)Nc1cc2c3c(cccc3c1)C(=O)N(CCN(C)C)C2=O | > 10 | > 10 | – | > 10 | > 80 | 129 | > 10 | > 10 | > 10 | – |
| CN(C)CCN1C(=O)c2cccc3cc(/N=C\c4cc(O)ccc4O)cc(c23)C1=O | – | – | – | – | – | – | – | – | – | Activity [13]: Active; Activity (MCF7 [14]): Active; Activity (Homo sapiens): Active; UC50 [15]: 13 µM |
| CN(C)CCN1C(=O)c2cccc3cc(N)cc(c23)C1=O | – | – | – | – | – | – | – | – | – | Activity [13]: Active; Activity (MCF7 [14]): Active; Activity (MDA-MB-231): Active; Activity (Homo sapiens): Active; Activity (A549 [16]): inactive; UC50 [15]: 8 µM |
| CN(C)CCN1C(=O)c2cccc3cc(NC(=O)c4ccccc4)cc(c23)C1=O | 8.4 | 3.7 | 167 | 5.6 | 40 | – | > 10 | 8.5 | 6 | – |
| CN(C)CCN1C(=O)c2cccc3cc(N)cc(c23)C1=O.Cl | 8.8 | 3.5 | – | 4.7 | – | 120 | – | 4.8 | 4.5 | IC50 (MCF7 [9]; mcf7): 9 µM |
| CN(C)CCN1C(=O)c2cccc3cc(NC(=O)Cc4ccc(Cl)cc4)cc(c23)C1=O | 5.5 | 4.8 | – | 7 | 20 | 200 | 4.8 | 4.7 | 5.8 | – |
| CN(C)CCN1C(=O)c2cccc3cc(NC(=O)Nc4cc5c6c(cccc6c4)C(=O)N(CCN(C)C)C5=O)cc(c23)C1=O | 4.6 | 2.8 | 124 | 5 | 40 | – | 4.8 | 3.6 | 3.6 | – |
| COc1cccc2c1C(=O)c1c(O)c3c(c(O)c1C2=O)C[C@@](O)(C(=O)CO)C[C@@H]3O[C@H]1C[C@H](N)[C@H](O)[C@H](C)O1 | – | – | – | – | – | – | – | – | – | Activity (PC-3): inactive; Activity (DU-145): Active |
| CN(C)CCN1C(=O)c2cccc3cc(NC(=O)C(Cl)(Cl)Cl)cc(c23)C1=O | > 10 | 6.4 | 150 | > 10 | > 80 | – | > 10 | 10 | 8.9 | – |
